# Experimental data: ChEMBL document CHEMBL4145582, “Cytotoxic and Antibacterial Eremophilane Sesquiterpenes from the Marine-Derived Fungus Cochliobolus lunatus SCSIO41401” (J Nat Prod, 2018)
# Activity calls are given as the source filed them. No cut-off for these calls is given here.
# Tests used:
# 786-0 = test: Cytotoxicity against human 786-O cells after 72 hrs by CCK8 assay; assay type: functional, cell-based; details: for IC50: 786-0, 72 h
# Method in brief: (§1)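 Renal cancer lines ACHN, 786-O and OS-RC-2; cell viability read by CCK-8 assay, with sorafenib as positive control.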
# OS-RC-2 = test: Cytotoxicity against human OS-RC2 cells after 72 hrs by CCK8 assay; assay type: functional, cell-based; details: for IC50: OS-RC-2, 72 h; method in brief: as §1
# Pasteurella multocida = test: Antimicrobial activity against Pasteurella multocida subsp. multocida ATCC 43137 after 24 hrs by serial dilution method; assay type: functional; details: for MIC: ATCC 43137, 24 h
# Method in brief: (§2)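 Serial broth dilution in 96-well microtiter plates. Compounds and controls are dissolved in DMSO as stock. Bacteria are grown overnight at 37 °C, then diluted to 10^6 cfu/mL. E. coli and S. aureus are grown in Luria–Bertani broth. P. multocida and E. rhusiopathiae are grown in trypticase soy broth with 10% calf serum. Plates are incubated at 37 °C for 24 h and read at 630 nm.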
# Escherichia coli = test: Antimicrobial activity against Escherichia coli ATCC 25922 after 24 hrs by serial dilution method; assay type: functional; details: for MIC: ATCC 25922, 24 h; method in brief: as §2
# ACHN = test: Cytotoxicity against human ACHN cells after 72 hrs by CCK8 assay; assay type: functional, cell-based; method in brief: as §1
# [1] = tested on: Erysipelothrix rhusiopathiae; test: Antimicrobial activity against Erysipelothrix rhusiopathiae ATCC 19414 after 24 hrs by serial dilution method; assay type: functional; details: for MIC: ATCC 19414, 24 h; method in brief: as §2
# Staphylococcus aureus = test: Antimicrobial activity against Staphylococcus aureus subsp. aureus Rosenbach ATCC 25923 after 24 hrs by serial dilution method; assay type: functional; details: for MIC: Rosenbach ATCC 25923, 24 h; method in brief: as §2
# HepG2 = test: Cytotoxicity against human HepG2 cells after 6 days by MTT assay; assay type: functional, cell-based; details: for IC50: HepG2, 144 h
# Method in brief: (§3)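 HepG-2 and SGC7901 cells; growth inhibition read by MTT method, with 5-fluorouracil as positive control.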
# SGC-7901 = test: Cytotoxicity against human SGC7901 cells after 6 days by MTT assay; assay type: functional, cell-based; details: for IC50: SGC-7901, 144 h; method in brief: as §3
MIC (Pasteurella multocida),MIC (Escherichia coli),MIC [1],MIC (Staphylococcus aureus),SMILES,IC50 (786-0),IC50 (OS-RC-2),IC50 (ACHN),IC50 (HepG2),IC50 (SGC-7901),Activity (786-0),Activity (OS-RC-2),Activity (Pasteurella multocida),Activity (Escherichia coli),Activity (ACHN),Activity [1],Activity (Staphylococcus aureus),Activity (HepG2),Activity (SGC-7901)
> 100 µg/mL,> 100 µg/mL,> 100 µg/mL,> 100 µg/mL,CC[C@@H]1OC(=O)c2c1ccc(O)c2O,> 50 µM,> 50 µM,> 50 µM,> 50 µM,> 50 µM,–,–,–,–,–,–,–,–,–
> 100 µg/mL,> 100 µg/mL,> 100 µg/mL,> 100 µg/mL,C=C(CO)[C@]1(O)C[C@@]2(C)C(=CC1=O)C=CC[C@@H]2C,> 50 µM,> 50 µM,> 50 µM,> 50 µM,> 50 µM,–,–,–,–,–,–,–,–,–
13 µg/mL,> 100 µg/mL,25 µg/mL,50 µg/mL,COC(=O)[C@]12Oc3cc(C)c(-c4ccc(O)c5c4O[C@@]4(C(=O)OC)C(=C(O)C[C@@H](C)[C@H]4O)C5=O)c(O)c3C(=O)C1=C(O)CC[C@H]2O,46 µM,> 50 µM,> 50 µM,> 50 µM,> 50 µM,–,–,–,–,–,–,–,–,–
–,–,–,–,Cc1cc(=O)c2c(C)cc(O)cc2o1,–,–,–,–,–,inactive,inactive,inactive,inactive,inactive,inactive,inactive,inactive,inactive
–,–,–,–,CNC(=O)c1cc(Oc2ccc(NC(=O)Nc3ccc(Cl)c(C(F)(F)F)c3)cc2)ccn1 [SORAFENIB],5.3 µM,15 µM,3.5 µM,–,–,–,–,–,–,–,–,–,–,–
> 100 µg/mL,> 100 µg/mL,> 100 µg/mL,> 100 µg/mL,CC[C@@H]1OC(=O)c2cc(O)c(O)cc21,28 µM,> 50 µM,34 µM,> 50 µM,> 50 µM,–,–,–,–,–,–,–,–,–

SMILES,MIC (Pasteurella multocida),MIC (Escherichia coli),MIC [1],MIC (Staphylococcus aureus),IC50 (786-0),IC50 (OS-RC-2),IC50 (ACHN),IC50 (HepG2),IC50 (SGC-7901),Activity (786-0),Activity (OS-RC-2),Activity (Pasteurella multocida),Activity (Escherichia coli),Activity (ACHN),Activity [1],Activity (Staphylococcus aureus),Activity (HepG2),Activity (SGC-7901)
Cc1cc(O)c2c(c1)C(=O)c1cc(O)cc(O)c1C2=O [EMODIN],> 100 µg/mL,> 100 µg/mL,> 100 µg/mL,100 µg/mL,–,–,–,1.7 µM,5.6 µM,–,–,–,–,–,–,–,–,–
